Experimental data: ChEMBL document CHEMBL4007505 (J Med Chem, 2017)
Each block holds one compound with its values, some of them ahead of it. Calls of active or inactive are those of the source.

Assays:
[1] = target: Sigma intracellular receptor 2 (Rattus norvegicus, UniProt Q5U3Y7); test: Displacement of [3H]DTG from rat sigma 2 receptor
[2] = target: T1, Adenosine receptor A3 (Mus musculus) (UniProt Q61618); test: Displacement of [125I]N6-(4-amino-3-iodobenzyl)adenosine-5'-N-methyluronamide from mouse A3AR expressed in HEK293T cells at 10 uM pre-incubated for 10 mins before radioligand addition and measured 90 mins after radioligand addition by micro beta scintillation counting analysis relative to control; type: cell-based
T1 sequence (whole entry): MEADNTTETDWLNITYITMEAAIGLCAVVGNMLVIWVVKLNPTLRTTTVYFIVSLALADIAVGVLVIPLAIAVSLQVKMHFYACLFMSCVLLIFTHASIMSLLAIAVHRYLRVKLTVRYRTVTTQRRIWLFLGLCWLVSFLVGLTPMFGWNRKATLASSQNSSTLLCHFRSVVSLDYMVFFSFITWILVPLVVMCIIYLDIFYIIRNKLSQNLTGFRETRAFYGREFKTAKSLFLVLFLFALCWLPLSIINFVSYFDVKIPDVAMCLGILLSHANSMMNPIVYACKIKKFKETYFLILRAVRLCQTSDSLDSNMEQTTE

[3] = target: T2, Sodium-dependent dopamine transporter (Homo sapiens, UniProt Q01959); test: Enhancing of [3H]WIN35,428 binding to recombinant human DAT expressed in HEK293 cell membranes at 10 uM pre-incubated for 10 mins before radioligand addition and measured 90 mins after radioligand addition by micro beta scintillation counting analysis relative to control
Adenosine receptor A3 = target: T3, Adenosine receptor A3 (Homo sapiens, UniProt P0DMS8); test: Displacement of [125I]N6-(4-amino-3-iodobenzyl)adenosine-5'-N-methyluronamide from human A3AR expressed in HEK293T cells pre-incubated for 10 mins before radioligand addition and measured 90 mins after radioligand addition by micro beta scintillation counting analysis relative to control; type: cell-based, HEK-293T
T3 sequence (P0DMS8 whole entry): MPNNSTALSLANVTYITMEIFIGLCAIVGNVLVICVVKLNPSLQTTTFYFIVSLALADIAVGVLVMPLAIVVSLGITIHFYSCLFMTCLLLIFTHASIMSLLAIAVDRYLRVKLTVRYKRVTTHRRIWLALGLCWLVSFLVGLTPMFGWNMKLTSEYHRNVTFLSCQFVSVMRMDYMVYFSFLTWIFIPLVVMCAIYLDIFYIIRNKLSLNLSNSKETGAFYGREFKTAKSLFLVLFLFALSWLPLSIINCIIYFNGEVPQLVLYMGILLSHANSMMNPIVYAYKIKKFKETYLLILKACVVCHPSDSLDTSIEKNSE

[4] = target: T4, Alpha-1B adrenergic receptor (Homo sapiens, UniProt P35368); test: Displacement of [3H]Prazosin from human adrenergic alpha1B receptor
T4 sequence (P35368 whole entry): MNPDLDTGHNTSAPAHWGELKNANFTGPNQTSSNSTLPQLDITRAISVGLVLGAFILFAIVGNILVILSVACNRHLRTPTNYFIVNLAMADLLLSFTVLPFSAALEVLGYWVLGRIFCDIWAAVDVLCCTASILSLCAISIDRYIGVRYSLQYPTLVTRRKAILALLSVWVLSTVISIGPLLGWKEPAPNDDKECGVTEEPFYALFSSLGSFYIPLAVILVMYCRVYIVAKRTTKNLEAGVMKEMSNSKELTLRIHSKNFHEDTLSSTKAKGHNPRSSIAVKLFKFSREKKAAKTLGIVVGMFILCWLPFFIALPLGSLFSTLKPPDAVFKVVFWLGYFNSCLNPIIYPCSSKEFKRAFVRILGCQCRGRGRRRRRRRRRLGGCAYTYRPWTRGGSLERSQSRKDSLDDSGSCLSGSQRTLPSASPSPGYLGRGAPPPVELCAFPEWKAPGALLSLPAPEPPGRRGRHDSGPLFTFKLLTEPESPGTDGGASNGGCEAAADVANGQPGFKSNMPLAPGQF

[5] = target: T5, Alpha-1A adrenergic receptor (Homo sapiens, UniProt P35348); test: Displacement of [3H]Prazosin from human adrenergic alpha1A receptor
T5 sequence (P35348 whole entry): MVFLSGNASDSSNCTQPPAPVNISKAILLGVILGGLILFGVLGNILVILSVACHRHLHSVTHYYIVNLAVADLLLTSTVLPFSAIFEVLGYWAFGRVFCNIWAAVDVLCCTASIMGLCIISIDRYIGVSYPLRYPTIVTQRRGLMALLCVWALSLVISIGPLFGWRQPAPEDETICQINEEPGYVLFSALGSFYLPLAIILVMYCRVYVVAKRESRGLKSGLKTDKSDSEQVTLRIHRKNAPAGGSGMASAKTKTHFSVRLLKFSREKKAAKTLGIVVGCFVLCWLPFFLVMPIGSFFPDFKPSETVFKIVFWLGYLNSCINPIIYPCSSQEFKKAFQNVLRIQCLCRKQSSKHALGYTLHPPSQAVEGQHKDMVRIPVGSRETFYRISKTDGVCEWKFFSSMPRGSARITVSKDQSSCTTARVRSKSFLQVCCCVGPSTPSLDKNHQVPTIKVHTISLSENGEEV

[6] = target: Alpha-2A adrenergic receptor (Homo sapiens, UniProt P08913); test: Displacement of [3H]Rauwolscine from human adrenergic alpha2A receptor
[7] = target: T6, Alpha-2C adrenergic receptor (Homo sapiens, UniProt P18825); test: Displacement of [3H]Rauwolscine from human adrenergic alpha2C receptor
T6 sequence (P18825 whole entry): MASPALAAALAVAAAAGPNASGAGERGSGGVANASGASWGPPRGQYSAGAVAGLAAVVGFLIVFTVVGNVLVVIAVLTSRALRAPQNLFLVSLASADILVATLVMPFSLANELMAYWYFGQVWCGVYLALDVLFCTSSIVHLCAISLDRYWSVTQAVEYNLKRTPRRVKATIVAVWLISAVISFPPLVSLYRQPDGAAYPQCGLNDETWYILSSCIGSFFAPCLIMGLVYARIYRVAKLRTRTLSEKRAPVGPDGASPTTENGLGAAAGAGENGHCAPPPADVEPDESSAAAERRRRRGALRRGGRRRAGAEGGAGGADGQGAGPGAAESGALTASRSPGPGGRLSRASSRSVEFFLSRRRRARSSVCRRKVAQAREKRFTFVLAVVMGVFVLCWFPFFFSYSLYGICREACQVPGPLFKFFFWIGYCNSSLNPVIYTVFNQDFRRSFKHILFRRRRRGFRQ

[8] = target: T2, Sodium-dependent dopamine transporter; test: Inhibition of [3H]WIN35,428 binding to recombinant human DAT expressed in HEK293 cell membranes at 10 uM pre-incubated for 10 mins before radioligand addition and measured 90 mins after radioligand addition by micro beta scintillation counting analysis relative to control
[9] = target: T7, Alpha-1D adrenergic receptor (Homo sapiens, UniProt P25100); test: Displacement of [3H]Prazosin from human adrenergic alpha1D receptor
T7 sequence (P25100 whole entry): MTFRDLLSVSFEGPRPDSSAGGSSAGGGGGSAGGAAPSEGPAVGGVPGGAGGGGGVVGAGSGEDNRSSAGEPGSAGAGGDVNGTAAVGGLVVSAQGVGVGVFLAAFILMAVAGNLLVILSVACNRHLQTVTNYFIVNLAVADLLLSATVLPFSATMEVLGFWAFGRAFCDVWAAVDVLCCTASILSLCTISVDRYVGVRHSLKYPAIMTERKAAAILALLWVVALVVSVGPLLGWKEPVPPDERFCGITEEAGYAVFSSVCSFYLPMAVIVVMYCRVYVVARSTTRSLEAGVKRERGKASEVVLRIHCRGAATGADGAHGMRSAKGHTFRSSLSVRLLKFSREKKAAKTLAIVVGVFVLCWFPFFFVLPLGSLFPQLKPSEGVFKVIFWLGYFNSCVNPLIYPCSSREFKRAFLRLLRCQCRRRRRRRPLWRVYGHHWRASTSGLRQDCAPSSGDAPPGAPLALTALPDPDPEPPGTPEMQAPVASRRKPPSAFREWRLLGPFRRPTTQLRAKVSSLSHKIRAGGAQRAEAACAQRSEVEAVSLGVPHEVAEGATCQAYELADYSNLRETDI

Mus musculus = test: Antiallodynic activity in mouse chronic constriction injury model of neuropathic pain assessed as time duration of action for increasing in paw withdrawal threshold at 3 umol/kg, po administered on day 7 post injury; type: functional
[10] = target: T8, Sodium-dependent dopamine transporter (Mus musculus, UniProt Q61327); test: Inhibition of mouse DAT expressed in HEK293 cells assessed as reduction in [3H]-DA uptake; type: cell-based
[11] = target: Sodium-dependent dopamine transporter (Mus musculus) (UniProt Q61327); test: (§1) Enhancing of [125I]RTI-55 binding to mouse DAT expressed in HEK293 cells preincubated for 10 mins followed by radioligand addition measured after 90 mins by micro beta scintillation counting analysis; type: cell-based
How it was run: (§2)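 Membranes preincubated 10 min at room temperature with compound in Krebs-HEPES buffer pH 7.4, then [125I]23 at fixed 45-50 pM for 90 min in the dark, filtered. […] EC50 and % control binding; mean ± SEM.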

[12] = target: T8, Sodium-dependent dopamine transporter; test: as §1; type: cell-based; how it was run: as §2
[13] = target: T9, Sodium-dependent serotonin transporter (Homo sapiens, UniProt P31645); test: Enhancing of [125I]RTI-55 binding to recombinant human SERT expressed in HEK293 cell membranes preincubated for 10 mins followed by radioligand addition measured after 90 mins by micro beta scintillation counting analysis
[14] = target: T10, Sodium-dependent noradrenaline transporter (Homo sapiens, UniProt P23975); test: Inhibition of recombinant human NET expressed in HEK293 […] assessed as reduction in [3H]-norepinephrine uptake incubated for 22 mins by micro beta scintillation counting analysis
[15] = target: T10, Sodium-dependent noradrenaline transporter; test: Enhancing of [125I]RTI-55 binding to recombinant human NET expressed in HEK293 cell membranes preincubated for 10 mins followed by radioligand addition measured after 90 mins by micro beta scintillation counting analysis; design: concentration or dose not given beside the values
[16] = target: T9, Sodium-dependent serotonin transporter; test: Enhancing of [3H]mazindol binding to recombinant human SERT expressed in HEK293 cell membranes preincubated for 10 mins followed by radioligand addition measured after 90 mins by micro beta scintillation counting analysis
[17] = target: T2, Sodium-dependent dopamine transporter; test: Enhancing of [3H]mazindol binding to recombinant human DAT expressed in HEK293 cell membranes preincubated for 10 mins followed by radioligand addition measured after 90 mins by micro beta scintillation counting analysis; design: concentration or dose not given beside the values
How it was run: (§3)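 Membranes of HEK-293 cells stably expressing hDAT, hNET or hSERT. […] Compound preincubated 10 min at room temperature, then [125I]23 (40-80 pM final) or [3H]26 (1-3 nM for DAT and NET, 10-13 nM for SERT) added. Incubated 90 min at room temperature in the dark, then filtered. EC50 or Ki; mean ± SEM.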

[18] = target: T2, Sodium-dependent dopamine transporter; test: Inhibition of recombinant human DAT expressed in HEK293 cell […] as reduction in [3H]-DA uptake incubated for 22 mins by micro beta scintillation counting analysis
[19] = target: T9, Sodium-dependent serotonin transporter; test: Inhibition of recombinant human SERT expressed in HEK293 cell […] as reduction in [3H]5-HT uptake incubated for 22 mins by micro beta scintillation counting analysis
Target sequence in this assay (P31645 whole entry): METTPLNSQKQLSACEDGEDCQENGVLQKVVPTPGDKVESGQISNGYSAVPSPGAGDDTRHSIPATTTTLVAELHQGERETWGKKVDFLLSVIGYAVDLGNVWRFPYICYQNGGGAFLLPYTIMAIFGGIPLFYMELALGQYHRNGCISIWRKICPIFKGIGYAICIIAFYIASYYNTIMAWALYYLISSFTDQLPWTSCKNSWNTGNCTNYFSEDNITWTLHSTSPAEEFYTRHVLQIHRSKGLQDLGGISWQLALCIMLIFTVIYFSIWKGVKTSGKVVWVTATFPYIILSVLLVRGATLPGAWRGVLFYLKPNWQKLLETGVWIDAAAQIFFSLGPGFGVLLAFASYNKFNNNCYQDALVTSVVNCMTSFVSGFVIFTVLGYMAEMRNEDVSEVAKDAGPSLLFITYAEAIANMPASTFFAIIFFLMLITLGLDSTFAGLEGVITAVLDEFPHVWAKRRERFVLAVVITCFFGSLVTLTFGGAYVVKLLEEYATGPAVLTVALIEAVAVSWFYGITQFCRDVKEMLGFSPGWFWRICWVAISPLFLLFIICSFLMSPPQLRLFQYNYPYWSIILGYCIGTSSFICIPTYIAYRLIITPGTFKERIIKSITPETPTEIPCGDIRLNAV

[20] = target: T2, Sodium-dependent dopamine transporter; test: Enhancing of [125I]RTI-55 binding to recombinant human DAT expressed in HEK293 cell membranes preincubated for 10 mins followed by radioligand addition measured after 90 mins by micro beta scintillation counting analysis; design: concentration or dose not given beside the values; how it was run: as §3
[21] = target: T10, Sodium-dependent noradrenaline transporter; test: Enhancing of [3H]mazindol binding to recombinant human NET expressed in HEK293 cell membranes preincubated for 10 mins followed by radioligand addition measured after 90 mins by micro beta scintillation counting analysis

T10 sequence (P23975 whole entry): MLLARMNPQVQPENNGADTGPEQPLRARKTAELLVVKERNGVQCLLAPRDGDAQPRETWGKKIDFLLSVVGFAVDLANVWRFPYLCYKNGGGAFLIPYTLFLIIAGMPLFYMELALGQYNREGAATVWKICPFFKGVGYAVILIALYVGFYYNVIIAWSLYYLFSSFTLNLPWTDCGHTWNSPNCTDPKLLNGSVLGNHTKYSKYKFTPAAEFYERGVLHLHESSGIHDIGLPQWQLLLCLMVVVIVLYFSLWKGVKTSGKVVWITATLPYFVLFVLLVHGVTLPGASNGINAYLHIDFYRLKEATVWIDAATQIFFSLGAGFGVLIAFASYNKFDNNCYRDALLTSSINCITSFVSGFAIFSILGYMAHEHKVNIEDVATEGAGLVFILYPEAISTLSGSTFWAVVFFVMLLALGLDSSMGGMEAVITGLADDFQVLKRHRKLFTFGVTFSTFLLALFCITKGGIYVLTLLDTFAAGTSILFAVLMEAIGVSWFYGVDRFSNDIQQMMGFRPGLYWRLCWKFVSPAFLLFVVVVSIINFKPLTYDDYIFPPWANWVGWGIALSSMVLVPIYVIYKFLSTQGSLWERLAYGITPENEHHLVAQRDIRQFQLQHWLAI
T2 sequence (Q01959 whole entry): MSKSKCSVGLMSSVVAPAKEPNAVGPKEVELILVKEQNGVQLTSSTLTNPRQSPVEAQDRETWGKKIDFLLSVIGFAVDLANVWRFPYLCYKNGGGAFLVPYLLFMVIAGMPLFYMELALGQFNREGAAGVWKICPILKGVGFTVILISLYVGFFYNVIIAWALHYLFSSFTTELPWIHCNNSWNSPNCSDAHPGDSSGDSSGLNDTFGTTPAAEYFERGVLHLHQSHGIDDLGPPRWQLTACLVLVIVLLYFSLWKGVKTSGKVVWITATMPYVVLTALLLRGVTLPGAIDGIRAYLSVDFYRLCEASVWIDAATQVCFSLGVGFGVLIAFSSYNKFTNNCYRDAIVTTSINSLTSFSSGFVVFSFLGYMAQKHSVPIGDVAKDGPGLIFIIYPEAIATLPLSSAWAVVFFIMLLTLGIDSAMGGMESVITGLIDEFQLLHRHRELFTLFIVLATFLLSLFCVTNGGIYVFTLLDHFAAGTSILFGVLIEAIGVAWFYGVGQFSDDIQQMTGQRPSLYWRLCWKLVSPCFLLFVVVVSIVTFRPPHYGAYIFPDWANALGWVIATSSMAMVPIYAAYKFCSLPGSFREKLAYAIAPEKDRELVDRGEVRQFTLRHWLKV
T8 sequence (Q61327 whole entry): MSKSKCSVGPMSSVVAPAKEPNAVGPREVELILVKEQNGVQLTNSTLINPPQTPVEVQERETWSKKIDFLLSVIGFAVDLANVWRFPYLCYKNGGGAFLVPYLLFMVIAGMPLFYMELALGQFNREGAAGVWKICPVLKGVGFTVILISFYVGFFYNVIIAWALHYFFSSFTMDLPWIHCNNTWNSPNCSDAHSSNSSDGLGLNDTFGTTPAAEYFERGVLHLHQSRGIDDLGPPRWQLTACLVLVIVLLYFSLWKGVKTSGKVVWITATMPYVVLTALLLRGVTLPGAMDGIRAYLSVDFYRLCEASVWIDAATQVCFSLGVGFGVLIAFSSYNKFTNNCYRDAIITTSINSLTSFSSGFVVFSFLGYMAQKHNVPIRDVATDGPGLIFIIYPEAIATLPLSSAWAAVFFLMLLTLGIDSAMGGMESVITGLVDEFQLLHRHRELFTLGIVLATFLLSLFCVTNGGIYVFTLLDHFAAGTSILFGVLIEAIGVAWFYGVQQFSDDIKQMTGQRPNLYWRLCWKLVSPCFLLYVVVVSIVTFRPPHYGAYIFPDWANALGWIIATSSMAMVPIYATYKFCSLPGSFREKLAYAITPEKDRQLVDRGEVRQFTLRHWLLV
Sequence of Sigma intracellular receptor 2 (Q5U3Y7 whole entry): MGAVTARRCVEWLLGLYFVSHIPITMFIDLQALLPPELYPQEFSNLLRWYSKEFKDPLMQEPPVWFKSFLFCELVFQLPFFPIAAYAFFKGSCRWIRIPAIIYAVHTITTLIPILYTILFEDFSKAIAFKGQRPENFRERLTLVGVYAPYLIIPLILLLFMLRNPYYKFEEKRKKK
Sequence of Alpha-2A adrenergic receptor (P08913 whole entry): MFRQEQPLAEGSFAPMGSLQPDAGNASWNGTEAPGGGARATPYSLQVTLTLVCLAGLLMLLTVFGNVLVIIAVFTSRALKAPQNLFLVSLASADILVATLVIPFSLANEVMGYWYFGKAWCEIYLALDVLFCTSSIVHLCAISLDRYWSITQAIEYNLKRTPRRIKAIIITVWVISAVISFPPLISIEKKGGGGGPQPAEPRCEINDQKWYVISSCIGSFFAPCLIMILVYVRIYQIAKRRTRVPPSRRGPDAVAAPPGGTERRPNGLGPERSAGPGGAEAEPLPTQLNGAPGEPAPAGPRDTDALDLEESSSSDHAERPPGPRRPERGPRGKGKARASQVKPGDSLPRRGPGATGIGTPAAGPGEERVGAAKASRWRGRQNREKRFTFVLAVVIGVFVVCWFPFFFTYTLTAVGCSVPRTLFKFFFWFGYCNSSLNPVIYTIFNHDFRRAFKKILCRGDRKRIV
Sequence of Sodium-dependent dopamine transporter (Mus musculus) (Q61327 whole entry): as the sequence (Q61327 whole entry) above

Ki [1]: 5.9 µM
inhibition [2]: 3%
Activity [3]: inactive
Ki (Adenosine receptor A3): 0.262 µM
Compound: CNc1nc(C#Cc2ccc(Cl)s2)nc2c1ncn2[C@H]1[C@H](O)[C@H](O)[C@]2(C(=O)OCCc3ccccc3)C[C@H]12

Ki [4]: > 10 µM
Ki [5]: > 10 µM
Ki [6]: 5 to 10 µM
Activity [3]: 321%
Ki [7]: > 10 µM
inhibition [8]: inactive
Ki [9]: > 10 µM
Compound: CNC(=O)[C@H]1O[C@@H](n2cnc3c(NC)nc(C#Cc4ccc(Cl)s4)nc32)[C@H](O)[C@@H]1O
Time (Mus musculus): >6 h

Compound: CNC(=O)[C@@]12C[C@@H]1[C@@H](n1cnc3c(NC)nc(C#Cc4ccc(Br)s4)nc31)[C@H](O)[C@@H]2O
IC50 [10]: 3.26 µM
Emax [11]: 810%
EC50 [12]: 1.1 µM
Activity [13]: inactive
EC50 ([13]; read-out: EC50): > 10 µM
IC50 [14]: 6.11 µM
Activity [15]: 285%
EC50 ([15]; read-out: EC50): 0.67 µM
Activity [16]: inactive
EC50 [16]: > 10 µM
Activity [17]: 369%
EC50 ([17]; read-out: EC50): 0.87 µM
IC50 [18]: 0.229 µM
IC50 [19]: > 10 µM
Activity [20]: 217%
EC50 ([20]; read-out: EC50): 0.0091 µM
Activity [21]: inactive
